# Read-outs that look alike come from different tables or passages of the source.
# Legend:
# [1] = tested on: UGT1A4 (expressed metabolising enzyme); test: TeamChip metabolism-induced toxicity assay, UGT1A4; assay type: cell-based; conditions: human, IC50, UGT1A4, Ad-UGT1A4 15 MOI; compound 48 h; n = 4
# [2] = tested on: HepaRG cells in 3D culture; conditions: read-out: IC50, HepaRG cells in 3D culture; cited from earlier work
# [3] = tested on: CYP2E1 (expressed drug-metabolizing enzyme); test: TeamChip metabolism-induced toxicity assay, CYP2E1; assay type: cell-based; conditions: human
# How it was run: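 THLE-2 cells in Matrigel spotted onto micropillars at 4°C, held 18 h at 37°C, transduced 1 d with recombinant adenovirus carrying the enzyme gene (Ad-Null as no-enzyme control). Then exposed 2 d to test compound in BEGM. Washed twice in DPBS, Live/Dead stained 1 h in the dark, chip scanned.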
# [4] = tested on: CYP3A4 (expressed drug-metabolizing enzyme); test: TeamChip metabolism-induced toxicity assay, CYP3A4; assay type: cell-based; conditions: human, IC50, CYP3A4, Ad-CYP3A4 15 MOI; compound 48 h; n = 4
# [5] = tested on: THLE-2 cells (no enzyme, Ad-Null); test: TeamChip metabolism-induced toxicity assay, no enzyme control; assay type: cell-based; conditions: Homo sapiens, read-out: IC50, No enzyme
# [6] = tested on: CYP2C9 (expressed drug-metabolizing enzyme); test: TeamChip metabolism-induced toxicity assay, CYP2C9; assay type: cell-based; conditions: human
# [7] = tested on: HepaRG cells in 2D culture; conditions: read-out: IC50, HepaRG cells in 2D culture; cited from earlier work
# [8] = tested on: All Mix: CYP2C9, CYP2D6, CYP3A4, CYP1A2, CYP2E1, UGT1A4 (expressed); test: TeamChip metabolism-induced toxicity assay, All Mix; assay type: cell-based; conditions: human
# [9] = tested on: CYP1A2 (expressed drug-metabolizing enzyme); test: TeamChip metabolism-induced toxicity assay, CYP1A2; assay type: cell-based; conditions: human
# [10] = tested on: CYP2D6 (expressed drug-metabolizing enzyme); test: TeamChip metabolism-induced toxicity assay, CYP2D6; assay type: cell-based; conditions: human
# [11] = tested on: P450 Mix: CYP2C9, CYP2D6, CYP3A4, CYP1A2, CYP2E1 (expressed); test: TeamChip metabolism-induced toxicity assay, P450 Mix; assay type: cell-based; conditions: human
# THLE-2 cells [12] = test: Apoptosis assay; assay type: cell-based, human; conditions: THLE-2 cells on the TeamChip
# THLE-2 cells [13] = test: Intracellular GSH assay on the TeamChip; assay type: cell-based, human; conditions: exposed to 5 μM ketoconazole, at varying concentrations of acetaminophen
# How it was run: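 THLE-2 cells in Matrigel spots on a micropillar chip, transduced with 15 MOI Ad-CYP3A4 or Ad-Null (control) for 1 d. Then exposed for 48 h to varying test compound with 5 μM CYP3A4 inhibitor. Washed twice in DPBS, stained 20 min in the dark with thiol green dye (intracellular GSH kit), chip scanned, GSH quantified; n = 3.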
SMILES,IC50 at 48 h [1],IC50 [2],IC50 at 2 d [3],IC50 at 48 h [4],IC50 ([5]; 48 h),"IC50 ([5]; THLE-2, 48 h)",IC50 at 48 h [6],IC50 [7],IC50 at 48 h [8],IC50 at 48 h [9],IC50 at 48 h [10],IC50 at 48 h [11],number of apoptotic cells (THLE-2 cells [12]),intracellular GSH concentrations in CYP3A4-expressing THLE-2 cells (THLE-2 cells [13])
"CC(=O)Nc1ccc(O)cc1 [Acetaminophen, acetaminophen]",2100 ± 52 µM,2.7 mM,180 µM,[…],1500 ± 63 µM,1400 ± 250 µM,930 ± 41 µM,26.3 mM,640 ± 100 µM,820 ± 21 µM,1100 ± 71 µM,240 ± 74 µM,–,–
"Nc1c(CC(=O)O)cccc1C(=O)c1ccc(Br)cc1 [Bromfenac, bromfenac]",210 ± 14 µM,–,–,[…],210 ± 17 µM,190 ± 12 µM,120 ± 6 µM,–,[…],190 ± 37 µM,170 ± 39 µM,220 ± 24 µM,–,–
"COc1cccc2c1C(=O)c1c(O)c3c(c(O)c1C2=O)C[C@@](O)(C(=O)CO)C[C@@H]3O[C@H]1C[C@H](N)[C@H](O)[C@H](C)O1 [Doxorubicin, doxorubicin]",–,–,–,–,–,–,–,–,–,–,–,–,increased the number of apoptotic cells in a dose-dependent manner,–
"CC(C)C(=O)Nc1ccc([N+](=O)[O-])c(C(F)(F)F)c1 [Flutamide, flutamide]",38 ± 1.8 µM,–,–,[…],45 ± 1.6 µM,37 ± 9.7 µM,25 ± 4.8 µM,–,17 ± 1.1 µM,18 ± 0.5 µM,27 ± 5.1 µM,18 ± 4.1 µM,–,–
"CN1CCN(CCCN2c3ccccc3Sc3ccc(C(F)(F)F)cc32)CC1 [Trifluoperazine, trifluoperazine]",100 ± 12 µM,–,–,110 ± 7.3 µM,75 ± 11 µM,80 ± 9.4 µM,75 ± 12 µM,–,110 ± 10 µM,120 ± 5.1 µM,69 ± 9.3 µM,53 ± 13 µM,–,–
"Cc1c(C)c2c(c(C)c1O)CCC(C)(COc1ccc(CC3SC(=O)NC3=O)cc1)O2 (centres unmarked) [Troglitazone, troglitazone]",150 ± 11 µM,–,–,[…],110 ± 15 µM,92 ± 6.4 µM,50 ± 4.9 µM,–,62 ± 2.9 µM,39 ± 6.6 µM,77 ± 4.2 µM,51 ± 4.3 µM,–,–
CC(=O)N1CCN(c2ccc(OCC3COC(Cn4ccnc4)(c4ccc(Cl)cc4Cl)O3)cc2)CC1 (centres unmarked) [ketoconazole],–,–,–,–,–,–,–,–,–,–,–,–,–,unchanged

# From article PMC4132844 (Nature communications, 2014)
